Experimental data from ChEMBL document CHEMBL1909586 (Eur J Med Chem, 2011).

Assays:
Cholinesterase = Cholinesterase (Homo sapiens, UniProt P06276); assay: Inhibition of human serum recombinant BChE after 20 mins using butyrylthiocholine iodide as a substrate by Ellman's assay
SH-SY5Y [1] = assay: Antioxidant activity in human SH-SY5Y cells assessed as inhibition of tert-butyl hydroperoxide-induced intracellular ROS production at 10 uM after 24 hrs using DCFH-DA by fluorescence assay (reference value: 82.4 +/- 6.6 %); assay type: functional; parameters: scale not given: the % may be the effect or the level left
SH-SY5Y [2] = assay: Antioxidant activity in human SH-SY5Y cells assessed as inhibition of tert-butyl hydroperoxide-induced intracellular ROS production at 5 uM after 24 hrs using DCFH-DA by fluorescence assay (reference value: 82.4 +/- 6.6 %); assay type: functional; parameters: scale not given: the % may be the effect or the level left
SH-SY5Y [3] = assay: Antioxidant activity in human SH-SY5Y cells assessed as inhibition of tert-butyl hydroperoxide-induced intracellular ROS production at 1 uM after 24 hrs using DCFH-DA by fluorescence assay (reference value: 82.4 +/- 6.6 %); assay type: functional; parameters: scale not given: the % may be the effect or the level left
SH-SY5Y [4] = assay: Cytotoxicity against human SH-SY5Y cells assessed as reduction in cell viability at 50 uM after 24 hrs by MTT assay; assay type: cell-based
Procedure, shortened: (§1)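 Cells were SH-SY5Y, grown in DMEM with 10% fetal calf serum and 2 mM glutamine, seeded at 2 × 10^5 cells/well and allowed 24 h at 37 °C/5% CO2. Compound-containing media (0.1–50 µM) were applied for 24 h. After a PBS wash, cells took up MTT (5 mg/mL in PBS) for 4 h. Formazan was dissolved in isopropanol and read at 405 nm. Viability is given as % of control cells.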

SH-SY5Y [5] = assay: Antioxidant activity in human SH-SY5Y cells assessed as inhibition of tert-butyl hydroperoxide-induced intracellular ROS production at 50 uM after 24 hrs using DCFH-DA by fluorescence assay (reference value: 82.4 +/- 6.6 %); assay type: functional; parameters: scale not given: the % may be the effect or the level left
Acetylcholinesterase [6] = target: T1, Acetylcholinesterase (Homo sapiens, UniProt P22303); assay: Inhibition of human AChE-induced amyloid beta (1 to 40) aggregation at 100 uM after 24 hrs by thioflavin T based fluorometric assay
T1 sequence (P22303 whole entry): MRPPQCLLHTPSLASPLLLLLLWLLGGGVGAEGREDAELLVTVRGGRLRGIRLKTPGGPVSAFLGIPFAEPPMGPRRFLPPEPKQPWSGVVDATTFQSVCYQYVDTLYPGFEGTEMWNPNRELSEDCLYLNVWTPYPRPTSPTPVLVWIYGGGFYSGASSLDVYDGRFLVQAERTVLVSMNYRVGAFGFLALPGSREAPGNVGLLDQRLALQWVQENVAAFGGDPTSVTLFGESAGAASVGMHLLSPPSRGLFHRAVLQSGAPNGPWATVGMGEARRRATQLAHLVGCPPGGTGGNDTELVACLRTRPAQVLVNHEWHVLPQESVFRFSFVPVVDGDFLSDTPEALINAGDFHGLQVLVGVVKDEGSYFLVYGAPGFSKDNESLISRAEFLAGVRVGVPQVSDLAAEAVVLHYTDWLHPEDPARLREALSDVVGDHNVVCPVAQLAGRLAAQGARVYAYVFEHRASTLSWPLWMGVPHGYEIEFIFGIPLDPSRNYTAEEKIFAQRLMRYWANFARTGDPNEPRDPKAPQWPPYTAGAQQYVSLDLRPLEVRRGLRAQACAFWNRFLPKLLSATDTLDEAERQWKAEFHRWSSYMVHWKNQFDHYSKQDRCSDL

Acetylcholinesterase [7] = target: T1, Acetylcholinesterase; assay: Inhibition of human […] recombinant AChE after 20 mins using acetylthiocholine iodide as a substrate by Ellman's assay
SH-SY5Y [8] = assay: Cytotoxicity against human SH-SY5Y cells at 0.1 to 50 uM after 24 hrs by MTT assay; assay type: cell-based; procedure, shortened: as §1

Sequence of Cholinesterase (P06276 whole entry): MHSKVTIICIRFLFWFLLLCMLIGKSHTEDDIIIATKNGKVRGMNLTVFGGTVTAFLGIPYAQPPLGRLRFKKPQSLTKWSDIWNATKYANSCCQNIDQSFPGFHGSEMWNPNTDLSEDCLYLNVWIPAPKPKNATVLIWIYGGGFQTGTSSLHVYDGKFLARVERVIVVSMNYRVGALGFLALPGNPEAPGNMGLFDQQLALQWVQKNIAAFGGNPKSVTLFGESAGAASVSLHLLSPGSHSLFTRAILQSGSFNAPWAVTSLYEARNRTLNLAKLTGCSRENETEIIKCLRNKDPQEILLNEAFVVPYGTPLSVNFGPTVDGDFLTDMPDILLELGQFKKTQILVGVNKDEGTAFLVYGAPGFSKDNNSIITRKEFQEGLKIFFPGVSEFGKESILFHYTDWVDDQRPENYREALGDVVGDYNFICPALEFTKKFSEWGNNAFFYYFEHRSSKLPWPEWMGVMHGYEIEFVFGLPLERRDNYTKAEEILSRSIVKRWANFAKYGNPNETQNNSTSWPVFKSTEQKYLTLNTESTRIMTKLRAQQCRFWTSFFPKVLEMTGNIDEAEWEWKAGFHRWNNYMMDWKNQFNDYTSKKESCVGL

Row | SMILES | IC50 (Cholinesterase) [µM] | Activity (SH-SY5Y [1]) [%] | Activity (SH-SY5Y [2]) [%] | Activity (SH-SY5Y [3]) [%] | Activity (SH-SY5Y [4]) [%] | Activity (SH-SY5Y [5]) [%] | inhibition (Acetylcholinesterase [6]) [%] | IC50 (Acetylcholinesterase [7]) [µM] | Activity (SH-SY5Y [8])
1 | COc1cc2nc(Cl)nc(NCCCNC(=O)CCCCC3CCSS3)c2cc1OC (racemic) | 205 | 63.4 | 73.5 | 82 | 30 | – | – | – | –
2 | O=C(CCCCC1CCSS1)NCCCNc1c2c(nc3cc(Cl)ccc13)CCCC2 (racemic) [LIPOCRINE] | – | 50 | 65 | 83.2 | – | 31 | 61.8 | – | –
3 | O=C(CCCCc1cccs1)NCCCNc1c2c(nc3cc(Cl)ccc13)CCCC2 | – | 80.2 | 79.8 | 81 | 80 | – | – | – | –
4 | O=C(CCCC[C@H]1CCSS1)NCCCNc1c2c(nc3cc(Cl)ccc13)CCCC2 | 0.0121 | – | – | – | – | – | – | 0.000471 | –
5 | CC(c1cccc(OCCCNC(=O)CCCCC2CCSS2)c1)N(C)C (mixture of isomers) | – | 48 | 76.8 | 80.3 | – | 34.4 | – | – | Non-toxic
6 | COc1cccc(C(C)N(C)CCCNC(=O)CCCCC2CCSS2)c1 (mixture of isomers) | – | 68.8 | 80 | 82.5 | – | 46.4 | – | – | Non-toxic
7 | O=C(CCCC[C@@H]1CCSS1)NCCCNc1c2c(nc3cc(Cl)ccc13)CCCC2 | 0.0126 | – | – | – | – | – | – | – | –
8 | CCN(CCCCCCNC(=O)CCCCC1CCSS1)Cc1ccccc1OC (racemic) | – | 69.6 | 75.8 | 80.8 | – | 37.6 | 16.8 | – | Non-toxic
